The source of these data is ChEMBL document CHEMBL1146554, “Antioxidative meroterpenoids from the brown alga Cystoseira crinita” (J Nat Prod, 2003).

The test system of data set [1] is Radical scavenging activity. Nature of the data set: Antioxidant activity assessed as DPPH radical scavenging activity at 12 uM after 30 mins. It is filed as functional. An outline of the steps:
(§1)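 Samples in EtOH (100 µL) mixed with 25 µL of 1 mM DPPH in EtOH plus 75 µL EtOH, then shaken briefly. Kept 30 min at room temperature in the dark. Absorbance read at 517 nm. % scavenging calculated against control, with blank and sample-blank corrections.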
(In general: DPPH is a stable violet radical that fades when it is reduced.)

The nature of data set [2]: Antioxidant activity assessed as inhibition of FeSO4-induced lipid peroxidation at 8 uM by TBARS assay. The data set is classed as functional. An outline of the steps:
(§2)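 Linolenic acid methyl ester oxidized under FeSO4 catalysis in 50 mM phosphate buffer pH 7.2 at 50 °C. BHT in ethanol added to stop further oxidation. TBARS developed with trichloroacetic and thiobarbituric acid, 60 °C for 30 min. Read A532 minus A600 background. % inhibition calculated versus uninhibited control, with blank and sample-blank corrections.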

A short description of data set [3]: Antioxidant activity assessed as inhibition of FeSO4-induced lipid peroxidation at 164 uM by TBARS assay. The data set is classed as functional. Put shortly:
as §2

The nature of data set [4]: Superoxide radical scavenging activity assessed as trolox equivalents by photochemiluminescence assay. Put shortly:
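Photochemiluminescence with luminol acting as photosensitizer and detection reagent, generating superoxide. Mix of 2.29 mL reagent 1 (solvent/diluent), 200 µL buffer reagent, 25 µL photosensitizer and 10 µL sample in ethanol or Trolox standard in water. Antioxidant capacity taken from the integral under the curve and expressed as Trolox equivalents.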

The test system of data set [5] is Radical scavenging activity. The experiment in a line: Antioxidant activity assessed as DPPH radical scavenging activity at 6 uM after 30 mins. The data set is classed as functional. An outline of the steps:
as §1

The test system of data set [6] is Radical scavenging activity. The experiment in a line: Antioxidant activity assessed as DPPH radical scavenging activity at 230 uM after 30 mins. It is filed as functional. Put shortly:
as §1

A short description of data set [7]: ABTS radical scavenging activity assessed as trolox equivalents by TEAC assay. The data set is classed as physicochemical. An outline of the steps: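 ABTS radical cation made by passing ABTS in PBS through manganese dioxide, then filtered (0.2 µm). Diluted in 5 mM PBS pH 7.4 to A734 0.700 and preincubated 2 h at room temperature. 1 mL radical mixed with 200 µL ethanolic sample, vortexed 30 s, centrifuged. A734 of lower phase read exactly 2 min after mixing. PBS and ethanol blanks included. Trolox standards used; value is mM Trolox equivalent to 1.0 mM compound.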

Data set [8] relates to Radical scavenging activity. The experiment in a line: Antioxidant activity assessed as DPPH radical scavenging activity at 58 uM after 30 mins. It is filed as functional. An outline of the steps: as §1
The test system of data set [9] is Radical scavenging activity. The experiment in a line: Antioxidant activity assessed as DPPH radical scavenging activity at 115 uM after 30 mins. The data set is classed as functional. An outline of the steps: as §1
Data set [10] deals with Radical scavenging activity. The experiment in a line: Antioxidant activity assessed as DPPH radical scavenging activity at 23 uM after 30 mins. It is filed as functional. Put shortly:
as §1

The nature of data set [11]: Antioxidant activity assessed as inhibition of FeSO4-induced lipid peroxidation at 82 uM by TBARS assay. It is filed as functional. Put shortly: as §2
The nature of data set [12]: Antioxidant activity assessed as inhibition of FeSO4-induced lipid peroxidation at 33 uM by TBARS assay. It is filed as functional. Put shortly:
as §2

The nature of data set [13]: Antioxidant activity assessed as inhibition of FeSO4-induced lipid peroxidation at 16 uM by TBARS assay. The data set is classed as functional. An outline of the steps: as §2
Data set [14] deals with [Chlorella] fusca. Nature of the data set: Antimicrobial activity against 'Chlorella' fusca at 50 ug/disk by agar diffusion assay. It is filed as functional, organism-based. The note with it: Scenedesmus fuscus. An outline of the steps: (§3)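 Agar diffusion assay with discs loaded at 50 µg/disk, run against the bacteria, fungi and the green microalga Chlorella fusca.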
For data set [15], the system named is Priestia megaterium. Nature of the data set: Antimicrobial activity against Bacillus megaterium at 50 ug/disk by agar diffusion assay. It is filed as functional, organism-based. Put shortly:
as §3

Data set [16] has as its system Microbotryum violaceum. Nature of the data set: Antimicrobial activity against Microbotryum violaceum at 50 ug/disk by agar diffusion assay. It is filed as functional, organism-based. An outline of the steps:
as §3

Data set [17] concerns Aspergillus pseudoglaucus. The experiment in a line: Antimicrobial activity against Eurotium repens at 50 ug/disk by agar diffusion assay. The data set is classed as functional, organism-based. An outline of the steps: as §3
The subject of data set [18] is Escherichia coli. Nature of the data set: Antimicrobial activity against Escherichia coli at 50 ug/disk by agar diffusion assay. The data set is classed as functional, organism-based. Put shortly:
as §3
Background: In agar diffusion tests the substance spreads into inoculated agar from a disc or well.

Data set [19] concerns Mycotypha microspora. The experiment in a line: Antimicrobial activity against Mycotypha microspora at 50 ug/disk by agar diffusion assay. It is filed as functional, organism-based. An outline of the steps: as §3

Each structure is given as a SMILES string. Active and inactive are the calls of the source. The rule behind the calls is not given here.

By inhibition is commonly meant the share of the control response that was lost under treatment. Take `Cc1c(C)c2c(c(C)c1O)CC[C@@](C)(CCC[C@H](C)CCC[C@H](C)CCCC(C)C)O2` [ALPHA-TOCOPHEROL]: the Activity in data set [1] was 16.3%; in data set [4] it was 1.26 mmol/L; in data set [5] it was 8.2%; in data set [6], 95.2%; in data set [7], 0.63 mmol/L; in data set [8], 88.1%. In addition, the Activity in data set [9] was 94.9%; in [10], 33.9%. The inhibition in [2] is 13.1%; in [3], 72.7%; in data set [11], 71.2%; in data set [12] it was 67.6%; in data set [13], 32.1%.
For `CC(C)=CCC/C(C)=C\C(=O)C/C(C)=C/Cc1cc(O)cc(C)c1O`, the Activity was 5.9% in [1]; 2.6% in data set [5]; 92.5% in data set [6]; 50.2% in [8]; 92.1% in [9]; 17.7% in data set [10]. Also, the inhibition stood at 13.2% in [2]; 66.5% in data set [3]; 52.9% in data set [11]; 28.8% in [12]; 19.9% in data set [13].
Turning to `CC(C)=CCC/C(C)=C/CC/C(C)=C\C(=O)C/C(C)=C/Cc1cc(O)cc(C)c1O`, the Activity in data set [1] was found to be 11.8%; in [4], 1.35 mmol/L; in data set [5], 6.9%; in data set [6], 95.4%; in data set [7], 0.14 mmol/L; in [8] it was 67.2%. Also, the Activity amounted to 95.4% in [9] and 25.5% in data set [10]. The inhibition was 10.7% in [2]; 71.8% in [3]; 66.8% in [11]; 28.6% in data set [12]; 12.1% in data set [13]. The outcome in data set [14], in data set [15], in [16], in [17], in [18] and in data set [19] was inactive.
`CC(C)=CC(O)C/C(C)=C/CC/C(C)=C/C(=O)C/C(C)=C/Cc1cc(O)cc(C)c1O` (stereo unspecified): the Activity in data set [1] turned out to be 7.4%; in data set [5], 4.6%; in data set [6], 96.1%; in [8], 49.2%; in data set [9], 93.2%; in data set [10], 18.1%. Further, the inhibition in data set [2] worked out at 7.8%; in data set [3], 68.9%; in data set [11], 55.4%; in [12], 17.6%; in [13], 11.7%. The result in [14], in data set [15], in data set [16], in data set [17], in [18] and in [19] was inactive.
Turning to `CC1=CC(=O)C=C(C/C=C(\C)CC(=O)/C=C(\C)CC/C=C(\C)Cc2cc(C)co2)C1=O`, the Activity in data set [1] was determined as 2.2%; in [5], 1%; in [6] it was 29%; in data set [8], 8.1%; in data set [9] it was 16%; in data set [10], 2.9%. For the same compound, the inhibition is 7.6% in data set [2]; 43.3% in [3]; 31.4% in data set [11]; 20.2% in data set [12]; 14.2% in [13].
As for `CC(C)=CCC/C(C)=C/CC/C(C)=C/C(=O)C/C(C)=C/Cc1cc(O)cc(C)c1O`, the Activity amounted to 8.6% in data set [1]; 6% in data set [5]; 94.4% in data set [6]; 67.4% in data set [8]; 95% in [9]; 24.4% in data set [10]. Moreover, the inhibition in data set [2] worked out at 13.3%; in data set [3] it was 70.8%; in data set [11], 61.7%; in [12], 24.3%; in [13], 17%. The result in [14], in data set [15], in data set [16], in data set [17], in data set [18] and in [19] was inactive.
`CC1=CC(=O)C=C(C/C=C(\C)CC(=O)/C=C(/C)CC/C=C(\C)Cc2cc(C)co2)C1=O`: the Activity was found to be 1.8% in data set [1]; 1.41 mmol/L in data set [4]; 1.1% in [5]; 38.6% in [6]; 0.3 mmol/L in [7]; 12.2% in data set [8]. Besides, the Activity in data set [9] came out at 22.8%; in data set [10], 5.5%. Further, the inhibition in [2] came out at 11.1%; in data set [3] it was 54.4%; in data set [11] it was 38.7%; in data set [12] it was 24.4%; in data set [13] it was 16.1%. The outcome in data set [14], in data set [15], in data set [16], in data set [17], in data set [18] and in data set [19] was inactive.
Consider `CC(C)=CCC/C(C)=C/C(=O)C/C(C)=C/Cc1cc(O)cc(C)c1O`, for which the Activity in data set [1] amounted to 3.7%; in [5], 2.6%; in [6], 94.1%; in [8], 29.8%; in [9], 59.1%; in data set [10], 11.2%. For the same compound, the inhibition in [2] stood at 9.2%; in data set [3], 66.8%; in data set [11] it was 43.1%; in [12], 22.2%; in data set [13] it was 19.8%. Besides, the outcome in data set [14], in data set [15], in data set [16], in [17], in data set [18] and in [19] was inactive.
As for `CC(C)=CC(=O)C/C(C)=C/CC/C(C)=C/C(=O)C/C(C)=C/Cc1cc(O)cc(C)c1O`, the Activity was found to be 14.3% in data set [1]; 1.39 mmol/L in data set [4]; 7.6% in [5]; 95.5% in data set [6]; 0.37 mmol/L in [7]; 80.8% in data set [8]. Also, the values for the Activity in [9] and in data set [10] were 95.7% and 29.1%, respectively. The inhibition in data set [2] came out at 13.6%; in data set [3], 72.2%; in data set [11] it was 70.1%; in [12], 39.9%; in data set [13], 20.3%. Further, the result in data set [14], in data set [15], in data set [16], in data set [17], in data set [18] and in data set [19] was inactive.
Turning to `CC(C)=CC(O)C/C(C)=C/CC/C(C)=C\C(=O)C/C(C)=C/Cc1cc(O)cc(C)c1O` (stereo unspecified), the Activity was found to be 9.7% in data set [1]; 5.8% in data set [5]; 95.5% in [6]; 55.2% in data set [8]; 95.5% in data set [9]; 17.1% in data set [10]. Besides, the inhibition in data set [2] came to 4.9%; in data set [3], 70.3%; in data set [11], 60.4%; in data set [12] it was 19.2%; in data set [13], 10.4%. In addition, the outcome in data set [14], in [15], in data set [16], in data set [17], in data set [18] and in data set [19] was inactive.
On to `Cc1cc(C(C)(C)C)c(O)c(C(C)(C)C)c1`, for which the Activity stood at 2.9% in data set [1]; 1.2% in data set [5]; 35.6% in data set [6]; 11.8% in [8]; 22% in data set [9]; 5.6% in [10]. In addition, the inhibition in [2] is 23.1%; in [3], 69.3%; in [11], 63.3%; in data set [12], 49.1%; in data set [13] it was 35.4%.
